Laboratory results as given in ChEMBL document CHEMBL1125823, “2-Phenylindole-linked [2-(aminoalkyl)pyridine]dichloroplatinum(II): complexes with a selective action on estrogen receptor positive mammary tumors” (1991).
Each block holds one compound with its values, some of them ahead of it.

Assays:
[1] = target: T1, Estrogen receptor (Mus musculus) (UniProt O08537+P19785); assay: Anti-uterotrophic effect in mice as relative uterine weight(mg) at 15 ug; assay type: functional
Outline: (§1)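 Immature mice received the compound sc per animal on three consecutive days, alone or with 0.4 µg estrone per animal per day. Uteri were taken 24 h after the last injection, Bouin-fixed, dried at 100 °C for 24 h and weighed. Relative uterus weight = dry weight (mg)/body weight (g) × 100; mean of 6-10 animals ± SD; Mann-Whitney U test.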

[2] = target: T1, Estrogen receptor (Mus musculus); assay: Percent inhibition of estrone stimulated uterotrophic effect in mice at 15 ug; assay type: functional
Outline: (§2)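 Immature mice given test compound per animal sc on three consecutive days together with 0.4 μg estrone/animal/day. Killed 24 h after last injection; uteri fixed in Bouin, dried 100 °C 24 h and weighed. Inhibition = 100 − [(W_S,T − W_V)/(W_S − W_V) × 100] using relative uterus weights; 6-10 animals; Wilcoxon-Mann-Whitney U test.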

MCF7 [3] = assay: Effect on [3H]thymidine incorporation into estrogen receptor positive MCF-7 human breast cancer cells at 5*10e-6 M (control = 10.2+/-1.4); assay type: functional
Outline: (§3)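 MCF-7 cells in improved MEM with glutamine, gentamycin and 5% newborn calf serum, switched to charcoal-treated serum two weeks ahead; phenol red present; 37 °C, 5% CO2. About 2×10^4 cells plated per well; compound in 0.1% DMF added 2 days later, renewed on day 4; labelled 3 days later with 1 μCi [3H]thymidine per well for 2 h; cpm/dish, mean of six dishes ± SD.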

Mus musculus [4] = species: Mus musculus; assay: Relative tumor weight in treated compared to control mice bearing hormone-dependent transplanted MXT mammary tumors at 12.5 mg
MCF7 [5] = assay: Effect on [3H]thymidine incorporation into estrogen receptor positive MCF-7 human breast cancer cells at 5x10E-6M; assay type: functional; outline: as §3
[6] = target: T1, Estrogen receptor (Mus musculus); assay: Anti-uterotrophic effect in mice as relative uterine weight(mg) at 150 ug; assay type: functional; outline: as §1
MCF7 [7] = assay: Effect on Estrogen receptor positive MCF-7 human breast cancer cell proliferation at 5x10E-6M (control = 24.4+/-3.8); assay type: functional
Outline: (§4)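 MCF-7 cells were kept in MEM with 5% charcoal-treated newborn calf serum and phenol red for 2 weeks, then about 2×10^4 cells were plated per well. Compounds in 0.1% DMF were added 2 days later and renewed on day 4; DMF alone served as control. Coulter cell counts were taken on day 5; mean of six dishes ± SD; % T/C.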

MCF7 [8] = assay: Effect on [3H]thymidine incorporation into estrogen receptor positive MCF-7 human breast cancer cells at 1*10^-6 M (control = 10.2+/-1.4); assay type: functional
Outline: (§5)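 MCF-7 cells were grown in MEM with charcoal-treated 5% newborn calf serum and phenol red, then treated with compounds in 0.1% DMF (renewed on day 4) alongside DMF controls. They were labeled 3 days later with 1 µCi [³H]thymidine per well for 2 h, and incorporated radioactivity per dish was measured; mean of six dishes ± SD; % T/C.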

[9] = target: T1, Estrogen receptor (Mus musculus); assay: Percent inhibition of estrone stimulated uterotrophic effect in mice at 150 ug; assay type: functional; outline: as §2
MCF7 [10] = assay: Effect on Estrogen receptor positive MCF-7 human breast cancer cell proliferation at 5x10E-6M; assay type: functional; outline: as §4
[11] = target: T1, Estrogen receptor (Mus musculus); assay: Anti-uterotrophic effect in hormone-dependent transplant MXT bearing mice as relative uterine weight in treated and control mice at 12.5 mg (control=100+/-24); assay type: functional
MCF7 [12] = assay: Effect on Estrogen receptor positive MCF-7 human breast cancer cell proliferation at 1x10E-6M (control = 24.4+/-3.8); assay type: functional; outline: as §4
[13] = target: T1, Estrogen receptor (Mus musculus); assay: Uterotrophic effect in mice as relative uterine weight(mg) at 150 ug (control = […]+/-1.7); assay type: functional, tissue-based
[14] = target: T1, Estrogen receptor (Mus musculus); assay: Uterotrophic effect in mice as relative uterine weight(mg) at 15 ug (control = […]+/-1.7); assay type: functional, tissue-based
Mus musculus [15] = species: Mus musculus; assay: Anti-tumor activity in hormone-dependent transplant MXT mammary tumor bearing mice at 12.5 mg (control=197+/-130); assay type: functional
MCF7 [16] = assay: Effect on [3H]thymidine incorporation into estrogen receptor positive MCF-7 human breast cancer cells at 1x10E-6M; assay type: functional; outline: as §5
MCF7 [17] = assay: Effect on Estrogen receptor positive MCF-7 human breast cancer cell proliferation at 1x10E-6M; assay type: functional; outline: as §4
MCF7 [18] = assay: Effect on Estrogen receptor positive MCF-7 human breast cancer cell proliferation at 1x10E-6M (control = 63.8+/-9.0); assay type: functional; outline: as §4
MCF7 [19] = assay: Effect on Estrogen receptor positive MCF-7 human breast cancer cell proliferation at 5x10E-7M; assay type: functional; outline: as §4
MCF7 [20] = assay: Effect on [3H]thymidine incorporation into estrogen receptor positive MCF-7 human breast cancer cells at 5x10E-7M
MCF7 [21] = assay: Effect on [3H]thymidine incorporation into estrogen receptor positive MCF-7 human breast cancer cells at 1x10E-6M (control = 42.6+/-2.8); assay type: functional; outline: as §5
MCF7 [22] = assay: Effect on [3H]-thymidine incorporation into estrogen receptor positive MCF-7 human breast cancer cells at 5x10E-7M (control = 42.6+/-2.8); assay type: functional; outline: as §5
MCF7 [23] = assay: Effect on Estrogen receptor positive MCF-7 human breast cancer cell proliferation at 5x10E-6M (control = 63.8+/-9.0); assay type: functional; outline: as §4
[24] = target: T1, Estrogen receptor (Mus musculus); assay: Uterotrophic effect in mice as relative uterine weight(mg) at 150 ug (control = 12.3+/-3.7); assay type: functional, tissue-based
Outline: (§6)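 Immature mice dosed sc per animal on three consecutive days; vehicle controls. Killed and weighed 24 h after last injection; uteri fixed in Bouin solution 2 h, washed with alcoholic LiCl, dried at 100 °C for 24 h. Relative uterus weight = uterine dry weight (mg)/body weight (g) × 100; mean of 6-10 animals ± SD.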

MCF7 [25] = assay: Effect on Estrogen receptor positive MCF-7 human breast cancer cell proliferation at 5x10E-7M (control = 63.8+/-9.0); assay type: functional; outline: as §4
MCF7 [26] = assay: Effect on [3H]thymidine incorporation into estrogen receptor positive MCF-7 human breast cancer cells at 5x10E-6M (control = 42.6+/-2.8); assay type: functional; outline: as §3
[27] = target: T1, Estrogen receptor (Mus musculus); assay: Uterotrophic effect in mice as relative uterine weight(mg) at 15 ug (control = 12.3+/-3.7); assay type: functional, tissue-based; outline: as §6

T1 sequence (O08537 whole entry, looked up): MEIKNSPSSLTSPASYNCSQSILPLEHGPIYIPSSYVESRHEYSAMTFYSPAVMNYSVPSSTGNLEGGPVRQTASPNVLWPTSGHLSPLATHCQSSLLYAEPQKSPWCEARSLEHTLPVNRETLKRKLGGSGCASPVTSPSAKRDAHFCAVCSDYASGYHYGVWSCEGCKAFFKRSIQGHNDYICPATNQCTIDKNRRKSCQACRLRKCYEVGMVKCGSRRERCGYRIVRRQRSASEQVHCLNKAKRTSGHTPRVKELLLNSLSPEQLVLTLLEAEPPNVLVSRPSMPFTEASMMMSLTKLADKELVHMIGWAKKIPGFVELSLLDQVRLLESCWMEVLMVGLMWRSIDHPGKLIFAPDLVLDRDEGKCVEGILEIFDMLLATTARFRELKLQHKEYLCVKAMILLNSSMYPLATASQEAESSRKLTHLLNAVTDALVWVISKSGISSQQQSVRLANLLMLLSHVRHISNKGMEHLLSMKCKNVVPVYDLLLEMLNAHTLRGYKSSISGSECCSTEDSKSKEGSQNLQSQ
T1 sequence (P19785 whole entry, looked up): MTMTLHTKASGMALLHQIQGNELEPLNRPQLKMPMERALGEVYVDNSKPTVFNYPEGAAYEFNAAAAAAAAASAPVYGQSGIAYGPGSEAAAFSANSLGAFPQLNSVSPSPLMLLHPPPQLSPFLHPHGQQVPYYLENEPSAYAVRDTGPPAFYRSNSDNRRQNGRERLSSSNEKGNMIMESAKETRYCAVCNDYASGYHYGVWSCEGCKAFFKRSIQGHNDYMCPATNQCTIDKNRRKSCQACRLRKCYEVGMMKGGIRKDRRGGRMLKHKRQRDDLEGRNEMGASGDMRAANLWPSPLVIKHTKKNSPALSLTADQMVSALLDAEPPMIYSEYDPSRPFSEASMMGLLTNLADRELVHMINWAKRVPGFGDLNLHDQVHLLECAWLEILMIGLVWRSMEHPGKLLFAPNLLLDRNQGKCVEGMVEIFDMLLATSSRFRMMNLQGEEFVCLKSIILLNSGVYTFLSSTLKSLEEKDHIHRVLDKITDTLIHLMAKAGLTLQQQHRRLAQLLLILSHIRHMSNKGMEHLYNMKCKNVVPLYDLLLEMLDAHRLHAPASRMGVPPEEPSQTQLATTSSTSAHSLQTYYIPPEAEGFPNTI

- Relative uterus weight [1]: 34.2 mg
- inhibition [2]: 39%
- Relative uterus weight [6]: 22.4 mg
- inhibition [9]: 77%
- T/C [11]: 96%
- Relative uterus weight [13]: 20.2 mg
- Relative uterus weight [14]: 14.6 mg
SMILES: Cc1c(-c2ccc(O)cc2)n(CCCCCCNC(C)c2ccccn2)c2ccc(O)cc12 (stereo not given)
- Activity (MCF7 [3]): 1200
- T/C (Mus musculus [4]): 75%
- T/C (MCF7 [5]): 12%
- Cell no/dish (MCF7 [7]): 95000
- Activity (MCF7 [8]): 4600
- T/C (MCF7 [10]): 39%
- Cell no/dish (MCF7 [12]): 126000
- Tumor weight (Mus musculus [15]): 148 mg
- T/C (MCF7 [16]): 46%
- T/C (MCF7 [17]): 52%

- Relative uterus weight [1]: 41.9 mg
- inhibition [2]: 11%
- Relative uterus weight [6]: 29.4 mg
- inhibition [9]: 48%
- Relative uterus weight [24]: 19 mg
- Relative uterus weight [27]: 15.2 mg
SMILES: Cc1c(-c2ccc(O)cc2)n(CCCCCCCNCc2ccccn2)c2ccc(O)cc12
- Cell no/dish (MCF7 [18]): 264000
- T/C (MCF7 [19]): 58%
- T/C (MCF7 [5]): 5%
- T/C (MCF7 [20]): 34%
- T/C (MCF7 [10]): 23%
- Activity (MCF7 [21]): 11300
- T/C (MCF7 [16]): 27%
- T/C (MCF7 [17]): 41%
- [3H] thymidinecpm/dish (MCF7 [22]): 14500
- Cell no/dish (MCF7 [23]): 146000
- Cell no/dish (MCF7 [25]): 369000
- Activity (MCF7 [26]): 2200
